Results published in ChEMBL document CHEMBL3259533, “A new convenient synthetic method and preliminary pharmacological characterization of triazinediones as prokineticin receptor antagonists” (Eur J Med Chem, 2014).
The source made the active and inactive calls. The rule behind the calls is not given here.

Experiments:
Mus musculus [1] = assay: Analgesic activity in C57Bl/6 mouse assessed as changes in basal thermal sensitivity up to 120 pmol administered as intraplantar route at 48 degC after 15 to 180 mins; format: functional, organism-based
How it was run: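 Male C57Bl/6 mice (25–30 g), trained in paw-immersion test the preceding week. Compound in saline, 20 µl intraplantar, up to 120 pmol. Hind paw dipped in 48 °C water; withdrawal latency measured three times at 15–180 min post-dose versus baseline (mean of last three pre-dose readings). Result as % change from baseline; 5 mice per dose.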

Mus musculus [2] = assay: Analgesic activity in C57Bl/6 mouse assessed as inhibition of Bv8-induced decrease in latencies to paw withdrawal administered as intraplantar route at 48 degC after 15 to 180 mins; format: functional, organism-based
How it was run: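 Male C57Bl/6 mice (25–30 g), trained the preceding week. Antagonist in saline, 20 µl intraplantar, 5 min before Bv8 (63 fmol i.pl. in saline). Paw withdrawal latency from 48 °C water measured in triplicate at 15–180 min; %ΔNT = 100×(NTts−NTB)/NTB. Separate group of 5 mice per dose; EC50 with 95% confidence intervals from dose–response curves.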

| SMILES | Activity (Mus musculus [1]) | EC50 (Mus musculus [2]) [pmol] |
| --- | --- | --- |
| Cc1ccc(Cn2c(=O)nc(NCCNC(=N)N)n(Cc3ccc(Cl)c(Cl)c3)c2=O)cc1 | inactive | 5.1 |
| COc1ccc(Cn2c(NCCNC(=N)N)nc(=O)n(Cc3ccc(Br)cc3)c2=O)cc1 | inactive | 0.36 |
| COc1ccc(Cn2c(NCCNC(=N)N)nc(=O)n(Cc3ccc(C)cc3)c2=O)cc1 | inactive | 4.4 |
| COc1ccc(Cn2c(=O)nc(NCCNC(=N)N)n(Cc3ccc(Cl)cc3)c2=O)cc1 | inactive | 4.4 |
| COc1ccc(Cn2c(NCCNC(=N)N)nc(=O)n(Cc3ccc(F)cc3)c2=O)cc1 | inactive | 0.31 |
| COc1ccc(Cn2c(NCCNC(=N)N)nc(=O)n(Cc3ccc4c(c3)OCO4)c2=O)cc1 | inactive | 39 |
| COc1ccc(Cn2c(=O)nc(NCCNC(=N)N)n(Cc3ccc(Cl)c(Cl)c3)c2=O)cc1 | inactive | 4.5 |
| COc1ccc(Cn2c(=O)nc(NCCNC(=N)N)n(Cc3ccc(I)cc3)c2=O)cc1 | inactive | 39 |
| COc1ccc(Cn2c(NCCNC(=N)N)nc(=O)n(Cc3ccc(I)cc3)c2=O)cc1 | inactive | 51 |
| COc1ccc(Cn2c(NCCNC(=N)N)nc(=O)n(Cc3ccc(OC)cc3)c2=O)cc1 | inactive | – |
| CCc1ccc(Cn2c(=O)nc(NCCNC(=N)N)n(Cc3ccc(OC)cc3)c2=O)cc1 | inactive | 5.8 |
| COc1ccc(Cn2c(NCCNC(=N)N)nc(=O)n(Cc3ccc(C(F)(F)F)cc3)c2=O)cc1 | inactive | 51 |
| COc1ccc(Cn2c(=O)nc(NCCNC(=N)N)n(Cc3ccccc3)c2=O)cc1 | inactive | 63 |
| COc1ccc(Cn2c(NCCNC(=N)N)nc(=O)n(Cc3ccc(Cl)cc3)c2=O)cc1 | inactive | 4 |
| COc1ccc(Cn2c(=O)nc(NCCNC(=N)N)n(Cc3ccc(F)cc3)c2=O)cc1 | inactive | 36 |
| Cc1ccc(Cn2c(NCCNC(=N)N)nc(=O)n(Cc3ccc(C(F)(F)F)cc3)c2=O)cc1 | inactive | 0.033 |
| COc1ccc(Cn2c(=O)nc(NCCNC(=N)N)n(Cc3ccc(Br)cc3)c2=O)cc1 | inactive | 4.3 |
| COc1ccc(Cn2c(=O)nc(NCCNC(=N)N)n(Cc3ccc(C)cc3)c2=O)cc1 | inactive | 4.5 |
| COc1ccc(Cn2c(NCCNC(=N)N)nc(=O)n(Cc3ccc([N+](=O)[O-])cc3)c2=O)cc1 | inactive | 48 |
| COc1ccc(Cn2c(=O)nc(NCCNC(=N)N)n(Cc3ccc(C(F)(F)F)cc3)c2=O)cc1 | inactive | 48 |
